Compound activity: PubChem BioAssay, Broad Institute
HSF1 activator: increases HSF-1 driven luciferase reporter signal | NIH3T3-HGL HSF-1 luciferase reporter, MG132, 8 h; 100% = twice DMSO control signal | hit rate 1.7% among 300,000 | activation, % at 9 µM;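 active means mean replicate activation of at least 50% with a set share of replicates each reaching 50%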;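 further: 0% = median of the neutral control wells and 100% = twice that signal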
SR-BI uptake up: enhances SR-BI lipid uptake from DiI-HDL; CHO ldlA[mSR-BI] cells, DiI-HDL uptake fluorescence, 3 h; 100 = double the neutral-control signal; activation, % at 12.5 µM; hit rate 0.096% among 320,000; AID 504775;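 active means mean replicate activation of at least 60% and every replicate at or above 60%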;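 further: 0% = median plate neutral-control signal and 100% = twice that signal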
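Material – SR-BI-overexpressing, LDLR-lacking CHO cells · Medium – BSA-supplemented, HEPES-buffered Ham's F12, pH 7.4 · Doses – single concentration · Times – compound with DiI-HDL co-incubation, 3 h at 37 °C · Measured by – bottom-read fluorescence, 550/595 nm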
SR-BI DiI inh: mouse SR-BI HDL lipid transfer inhibition; Q61009; ldlA[mSR-BI] CHO cells, DiI-HDL uptake fluorescence, 3 h; inhibition, % at 12.5 µM; hit rate 0.96% among 320,000; AID 488896;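 active means mean replicate inhibition of at least 70% and a set share of replicates each scoring 70 or more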;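 further: 0% = median of neutral control wells and 100% = median of positive control wells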
Target sequence (Q61009 whole entry, looked up): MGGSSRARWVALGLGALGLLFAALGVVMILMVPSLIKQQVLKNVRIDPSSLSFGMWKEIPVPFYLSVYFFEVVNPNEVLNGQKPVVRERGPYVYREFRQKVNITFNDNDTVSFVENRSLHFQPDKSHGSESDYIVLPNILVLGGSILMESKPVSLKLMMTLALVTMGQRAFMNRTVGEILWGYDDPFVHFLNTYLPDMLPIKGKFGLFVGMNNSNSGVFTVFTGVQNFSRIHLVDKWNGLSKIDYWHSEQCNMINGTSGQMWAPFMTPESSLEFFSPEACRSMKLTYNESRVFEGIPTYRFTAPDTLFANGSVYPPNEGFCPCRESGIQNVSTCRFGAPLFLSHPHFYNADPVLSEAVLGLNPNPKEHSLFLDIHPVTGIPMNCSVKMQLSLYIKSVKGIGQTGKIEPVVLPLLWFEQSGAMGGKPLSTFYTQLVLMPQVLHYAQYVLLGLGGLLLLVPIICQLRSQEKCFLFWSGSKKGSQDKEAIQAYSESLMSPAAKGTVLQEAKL
Wnt act: activates Wnt/beta-catenin signaling in a reporter cell assay. activator, plate reader. activation, % at 9.35 µM. hit rate 1.2% among 300,000; in the data active means activation above about 30%, passing the limit was not always enough;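 further: 0% = neutral control wells and 100% = positive control wells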
MITF act: activators of MITF-driven TRPM1 promoter activity in SK-MEL-5 cells; hit rate 0.75% among 300,000; SK-MEL-5 TRPM1-promoter luciferase, 24 h; % of positive control, neutral wells = 0; AID 588334; activation, % at 12.5 µM;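 active means mean activation of at least 80% with every replicate also reaching 80%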;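 further: 0% = neutral control wells and 100% = parthenolide positive control wells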
An asterisk follows results filed as active; ? = inconclusive; . = no result given. A selection: hits, their analogues and other compounds. The true share with any hit is near 3.6%.

SMILES | HSF1 activator | SR-BI uptake up | SR-BI DiI inh | Wnt act | MITF act
c1coc(CSc2ncnc3c2oc2ccccc23)c1 | 65.8* | 21.3 | -21.3 | 35.0* | .
COc1ccc(NC(=O)C=C(C)C)cc1Cl | . | 8.2 | -8.2 | . | 69.3
Cc1cc(C)c2c(N)c(C(=O)N/N=C/c3cccs3)sc2n1 | 18.1 | . | . | 44.6* | .
COc1ccc(OC)c(C(O)c2ncc(-c3ccccc3OC)[nH]2)c1 (configuration not stated) | . | . | . | -2.5 | .
CC(C)(C)NC(=O)COC(=O)c1ccccc1Nc1ccc(SC(F)F)cc1 | 98.0* | -22.2 | 22.2 | . | 16.1
COC(=O)Cn1c2nc3ccccc3nc2c2cccc(C)c21 | 7.6 | -27.2 | 27.2 | 1.7 | 11.0
CCCc1cc(C(N)=O)c(NC(=O)c2ccco2)s1 | 30.2 | -6.4 | 6.4 | 40.7* | .
CC(=O)CCN1CCSCCS1(=O)=O | . | . | . | -1.9 | .
C[C@@H]1CCCCO[C@@H](CN(C)Cc2ccc(C(=O)O)cc2)[C@@H](C)CN([C@H](C)CO)C(=O)c2cc(NS(C)(=O)=O)ccc2O1 | . | . | . | -0.6 | .
Cc1cc(C)nc(NC(=O)/C=C/c2ccccc2Cl)c1 | 84.1* | -42.4 | 42.4 | 43.8* | 54.1
CSc1sc(C(=O)OC(C)C)c2c1C(=O)CC(C)(C)C2 | 52.8* | 18.8 | -18.8 | 0.6 | .
CC(C)c1nc2oc3c(NCCO)ncnc3c2c2c1COC(C)(C)C2 | 12.8 | 239.0* | -239.0 | 1.6 | .
CCC(c1nnnn1CCc1ccccc1)N(Cc1ccco1)Cc1cc2c(C)ccc(C)c2[nH]c1=O (configuration not stated) | 127.6* | -42.1 | 42.1 | . | -4.9
COC(=O)[C@H](Cc1ccccc1)NC(=O)NCc1ccccc1 | -9.6 | -4.7 | 4.7 | -1.5 | .
COc1cc(NC(=O)Cn2cnc3c(NCc4ccccc4)ncnc32)cc(OC)c1OC | . | 3.5 | -3.5 | -5.3 | 3.2
Cc1c(C(=O)N2c3ccccc3CC2C)oc2ccccc12 (configuration not stated) | ? | . | 39.0 | 50.9* | 57.3
CCOC(=O)C1CCCN(CCC(=O)Nc2ccc(C)c(C)c2)C1 (configuration not stated) | 2.6 | 1.8 | -1.8 | -0.4 | -5.3
COC(=O)CC1C(=O)NCCN1C(=O)c1oc2c(C)c(C)ccc2c1C (configuration not stated) | . | . | . | 4.8 | .
O=C(Nc1ccc2ccccc2c1)c1ccc(Br)o1 | 64.9* | -39.4 | 39.4 | 27.8 | 20.8
C=CCN1[C@@H](C)[C@H](c2ccccc2)Oc2cccc(N3CCCC3)c2S1(=O)=O | . | . | . | -5.8 | .
COc1ccccc1-c1cc(C(F)(F)F)nc(S(=O)(=O)CCCC(=O)N2CCCCC2C)n1 (configuration not stated) | 78.8* | -20.4 | 20.4 | -21.7 | -90.5
CCCc1nc2ccc(NC(=O)NCCC(=O)OCC)cc2c(=O)n1Cc1ccc(Cl)cc1 | -3.2 | -71.6 | 71.6* | 0.8 | 21.8
COCCOC(=O)c1c(C)n(C)c2ccc(OC(=O)N3CCOCC3)cc12 | 7.4 | -3.8 | 3.8 | -0.7 | 2.2
O=C(NCCc1cccs1)C1CC(c2ccc([N+](=O)[O-])cc2)=NO1 (configuration not stated) | 29.2 | -31.2 | 31.2 | 34.4* | 90.5*
COc1cc(O)c(C(=O)CC(=O)c2ccncc2)c(OC)c1 | . | -3.3 | 3.3 | 2.0 | -5.2
SMILES | HSF1 activator | SR-BI uptake up | SR-BI DiI inh | Wnt act | MITF act
COc1ccc(/C=C2\Sc3ccc(C(=O)NC4CC4)cc3N(C)C2=O)cc1OC | 8.9 | -75.6 | 75.6* | -1.2 | 9.4
COC(=O)N/N=C/c1ccc(-c2cccc(Cl)c2)o1 | 21.9 | 39.9 | -39.9 | 11.0 | 13.9
Brc1ccccc1-n1nnc(-c2cnc3ccccc3c2)n1 | ? | -35.9 | 35.9 | 42.7* | 44.3
CNC(=O)COC(=O)c1ccc(NC(=O)CC#N)cc1 | -6.6 | 4.8 | -4.8 | . | .
COC(=O)c1cc2c(c3c4cc(F)ccc4n(S(=O)(=O)c4ccccc4)c13)C(=O)N(Cc1ccco1)C2 | . | . | . | -2.8 | .
O=C(Nc1ccc(C(=O)N2CCOCC2)cc1)c1cc(-c2cccnc2)nc2ccc(Br)cc12 | -0.5 | -81.2 | 81.2* | 2.9 | 8.9
Cc1ccccc1COn1nnc2ccc(S(=O)(=O)N3CCOCC3)cc21 | 10.1 | 10.7 | -10.7 | 2.5 | 5.1
O=C(Cc1ccccc1)N1O[C@H]2C=C[C@@H]1C2 | . | . | . | -2.8 | .
O=C1c2ccccc2C(c2nnnn2-c2ccc3ccccc3c2)N1C1CC1 (configuration not stated) | . | . | . | -1.1 | .
CC(C)C(=O)Nc1nc(-c2ccccc2)ns1 | 44.0 | -12.8 | 12.8 | -5.4 | 134.8*
